In one data set the test system is HeLa. Put plainly: MTT cytotoxicity assay. The settings on record: read-out: IC50 HeLa, 48 h. It counts as cell-based, human. A digest of the protocol:
(§1)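 Cancer lines and normal LO2 cells were incubated with test compound for 48 h before viability was assessed. IC50 values reported as means ± SD.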

The test system of the next data set is A549. As to the kind of experiment: MTT cytotoxicity assay. It counts as cell-based, human. As to conditions: 48 h; for IC50: read-out: IC50 A549, MTT. The procedure, abridged:
as §1
(In general: Tetrazolium assays rely on reduction of a dye to a coloured formazan, in cell work by metabolically active cells.)

Data set [1] relates to cisplatin-resistant A549 (A549R). Put plainly: MTT cytotoxicity assay. Type of data set: cell-based, human. As to conditions: for IC50: read-out: IC50 A549R, 48 h, MTT; for cross-resistance with cisplatin: cisplatin-resistant A549R cells. The procedure, abridged: as §1
The test system of the next data set is MDB-MA-231. Put plainly: MTT cytotoxicity assay. The settings on record: read-out: IC50 MDB-MA-231, 48 h. Type of data set: cell-based, human. A digest of the protocol:
as §1

A further data set concerns PC3. Put plainly: MTT cytotoxicity assay. Type of data set: cell-based, human. The settings on record: read-out: IC50 PC3, 48 h. The procedure, abridged:
as §1

The next data set concerns LO2. As to the kind of experiment: MTT cytotoxicity assay. As to conditions: read-out: IC50 LO2, 48 h, human normal liver cells. It counts as cell-based. A digest of the protocol: as §1
The nature of data set [2]: Lipophilicity, shake-flask log Po/w. Type of data set: physicochemical. As to conditions: octanol/water.
Data set [3] has as its system A549 cells. Put plainly: Intracellular ATP quantification. The settings on record: for impact on intracellular ATP levels: A549, 6 h, versus control cells; for intracellular ATP level: A549, 10 μM, 6 h, control 86.3 ± 1.0 nM. It counts as cell-based, human. The procedure, abridged:
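A549 cells exposed for 6 h to vehicle or to test compound across several concentrations. Intracellular ATP content measured and reported in nM, relative to vehicle-treated control cells.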

A short description of data set [4]: Stability of complex 2 by 1H NMR. Type of data set: physicochemical. As to conditions: DMSO-d6/D2O (v/v, 7/3), 37 °C.
The target in data set [5] is bovine serum albumin (BSA) (Bos taurus, UniProt P02769). Put plainly: Emission enhancement upon binding with BSA. As to conditions: molar ratio BSA : Ir(III) 8 : 1.
In data set [6] the test system is A549 cells. As to the kind of experiment: MMP analysis, JC-1 flow cytometry. It counts as cell-based, human. As to conditions: A549, 10 μM, 6 h, control 6.6 ± 0.7%.
Data set [7] relates to A549 cells. Put plainly: Mitochondrial bioenergetics, Seahorse OCR. It counts as cell-based, human. The settings on record: for non-mitochondrial respiration: after rotenone/antimycin A; for ATP production (coupled respiration, OCR): oligomycin; for ATP production (coupled respiration, OCR) / basal OCR: versus control. The procedure, abridged: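 Oxygen consumption rate of treated A549 cells measured on a Seahorse XF24 analyser. Sequential injections: oligomycin 0.75 μM, FCCP 0.6 μM, then rotenone 0.5 μM plus antimycin A 0.5 μM. OCR normalised to protein by BCA assay. Basal respiration = basal OCR minus post-rotenone/antimycin OCR. ATP-linked respiration = basal minus post-oligomycin OCR. Non-mitochondrial respiration = OCR remaining after rotenone/antimycin.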

In data set [8] the test system is A549 cells. Put plainly: Intracellular ROS detection, H2DCFDA flow cytometry. As to conditions: A549, 10 μM, 6 h. Type of data set: cell-based, human.
For data set [9], the system named is A549 cells. Put plainly: MTT viability with NAC pretreatment. Type of data set: cell-based, human. As to conditions: A549, NAC 10 mM 1 h, then 24 h.
Data set [10] has as its system A549 cells. Put plainly: Cell cycle analysis, PI flow cytometry. It counts as cell-based, human. As to conditions: A549, 2.5 μM, 24 h; control 57.4 ± 3.1%. A general note: A flow cytometer gives signals particle by particle.
In data set [11] the test system is caspase-3/7 in A549 cells. Put plainly: Caspase-3/7 activity, Caspase-Glo assay. Type of data set: cell-based, human. As to conditions: A549, 10 μM, 12 h.
Data set [12] relates to A549 cells. As to the kind of experiment: MTT viability with z-VAD-fmk pretreatment. Type of data set: cell-based, human. As to conditions: A549, z-VAD-fmk 50 μM 2 h, then 24 h.
The test system of data set [13] is A549 cells. As to the kind of experiment: Annexin V/PI double staining, flow cytometry. It counts as cell-based, human. As to conditions: 24 h; for apoptotic cells: A549, 10 μM, control 1.4 ± 0.02%; for effect of NAC pre-treatment on apoptosis-inducing capability: A549, NAC 10 mM. A digest of the protocol: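 A549 cells treated with test compound for 24 h, then double-labelled with annexin V and PI and analysed by flow cytometry. Early apoptotic cells scored as annexin V-positive/PI-negative, and late apoptotic/necrotic cells as annexin V-positive/PI-positive. Both fractions were counted as apoptotic.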

Another data set concerns A549/LO2 coculture. As to the kind of experiment: Co-culture model of A549 and LO2 cells, annexin V/PI. The settings on record: 10 μM, 24 h, A549 Hoechst-prelabeled. It counts as cell-based, human.
The subject of data set [14] is A549 cells. As to the kind of experiment: Microarray gene chip analysis. It counts as cell-based, human. The settings on record: A549, 3 μM, 24 h.

bovine serum albumin (BSA), sequence (P02769 25-607): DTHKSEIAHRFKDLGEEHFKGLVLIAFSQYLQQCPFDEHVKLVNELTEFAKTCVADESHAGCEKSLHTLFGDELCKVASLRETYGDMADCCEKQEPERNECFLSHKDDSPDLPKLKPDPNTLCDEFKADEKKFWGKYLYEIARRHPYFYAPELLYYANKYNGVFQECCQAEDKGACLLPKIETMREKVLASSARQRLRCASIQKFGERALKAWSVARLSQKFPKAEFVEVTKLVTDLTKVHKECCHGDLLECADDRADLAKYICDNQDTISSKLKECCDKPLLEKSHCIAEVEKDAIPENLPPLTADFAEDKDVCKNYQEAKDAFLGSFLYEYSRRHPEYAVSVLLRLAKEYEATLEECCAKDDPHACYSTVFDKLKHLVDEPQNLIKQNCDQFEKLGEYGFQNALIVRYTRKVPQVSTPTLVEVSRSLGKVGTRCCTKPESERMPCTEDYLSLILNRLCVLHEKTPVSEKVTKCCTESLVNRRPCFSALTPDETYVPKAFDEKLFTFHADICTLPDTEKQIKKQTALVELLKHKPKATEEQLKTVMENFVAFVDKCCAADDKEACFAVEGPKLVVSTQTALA

Turning to `N.N.[Cl][Pt][Cl]` [Cisplatin, reference compound], the IC50 (in general, the concentration that gives 50% inhibition) in the data set with HeLa came to 18.8 ± 1.4 µM; in the data set with A549 it was 22.4 ± 2 µM; in [1], 120 ± 6.5 µM; in the data set with MDB-MA-231, 27.5 ± 2.5 µM; with PC3 it was 23.8 ± 2 µM; with LO2, 26.9 ± 1.9 µM.

In the case of `F[P-](F)(F)(F)(F)F.OCc1ccnc(-c2cc(CO)ccn2)c1.[Ir+3].[c-]1ccccc1-c1ccccn1.[c-]1ccccc1-c1ccccn1` [Complex 1], the half-maximal inhibitory concentration (IC50) with HeLa was 10 ± 0.9 µM; in the data set with A549, 24 ± 2 µM; in data set [1] it was 42.2 ± 2.7 µM; with MDB-MA-231, 24.5 ± 1.9 µM; with PC3, > 100 µM; in the data set with LO2, > 100 µM. Besides, the “Lipophilicity (log Po/w)” value in [2] amounted to 0.23. The “impact on intracellular ATP levels” value with A549 cells [3] is reported as “not obvious”.

`ClCc1ccnc(-c2cc(CCl)ccn2)c1.F[P-](F)(F)(F)(F)F.[Ir+3].[c-]1ccccc1-c1ccccn1.[c-]1ccccc1-c1ccccn1` [Complex 2]: the concentration for half-maximal inhibition (IC50) in the data set with HeLa was 0.52 ± 0.04 µM. The “selectivity for cancerous A549 cells over noncancerous LO2 cells” value in the data set with A549 (from IC50 values) is on record as ~11 fold. Further, the IC50 in the data set with A549 turned out to be 0.4 ± 0.02 µM. In addition, in data set [1], the cross-resistance with cisplatin result is given as “not cross-resistant with cisplatin” and the IC50 is 0.64 ± 0.04 µM. For the same molecule, in the data set with MDB-MA-231, the half-maximal inhibitory concentration (IC50) was 0.33 ± 0.02 µM. Further, in the data set on PC3, the IC50 amounted to 1.4 ± 0.1 µM. Further, in the data set with LO2, the IC50 is 4.5 ± 0.3 µM. Moreover, the “complex invariant (intact)” value in data set [4] (48 h) was “about 98.5%”. For the same molecule, the “complex transformed (hydrolysis of chloromethyl groups)” value in data set [4] (7 days) is reported as “about 26.2%”. In addition, the “Lipophilicity (log Po/w)” value in [2] amounted to 1.28. Also, in [5], the “emission enhancement upon binding with BSA” value is given as ~11.6 fold. Besides, the “percentage of cells with mitochondrial membrane depolarization” value with A549 cells [6] came out at 85.7 ± 1.7%. Moreover, in the data set with A549 cells [3], the “intracellular ATP level” value is reported as 30.2 ± 2.4 nM and the “impact on intracellular ATP levels” value is “significant dose-dependent decrease”. In addition, in the data set with A549 cells [7], the non-mitochondrial respiration result is on record as “decrease”; the “ATP production (coupled respiration, OCR)” value was “dose-dependent decrease”; the “basal OCR” value is given as “decrease”. In the data set with A549 cells [8], the “increase of mean fluorescent intensity (MFI) of DCF” value was “approximately 5.5 fold”. In the data set on A549 cells [9], the “effect of NAC pre-treatment on antiproliferative potency” value is recorded as “significantly diminishes”. Besides, in the data set with A549 cells [10], the “percentage of cells in the G0/G1 phase” value was 85.3 ± 4.4%. Also, the “increase of caspase-3/7 activity” value in data set [11] is “approximately 1.6 fold”. Besides, the “effect of z-VAD-fmk pre-treatment on antiproliferative activity” value in the data set on A549 cells [12] is recorded as “inhibits the antiproliferative activity”. In addition, in the data set with A549 cells [13], the apoptotic cells is given as 17.5 ± 0.8% and the “effect of NAC pre-treatment on apoptosis-inducing capability” value was “decreases the apoptosis-inducing capability”. Moreover, the “selective killing of cancer cells in co-culture” value in the data set with A549/LO2 coculture is “most of the A549 cells (blue nuclei) are stained positively by both annexin V and PI, while the LO2 cells are still viable”. In addition, in the data set on A549 cells [14], the “No. of down-regulated genes sets (p< 0.05, FC> 2)” value is reported as 715 and the “No. of up-regulated genes sets (p< 0.05, FC> 2)” value is listed as 507.

Consider `F[P-](F)(F)(F)(F)F.Fc1c[c-]c(-c2ccccn2)c(F)c1.Fc1c[c-]c(-c2ccccn2)c(F)c1.OCc1ccnc(-c2cc(CO)ccn2)c1.[Ir+3]` [Complex 3], for which the 50% inhibitory concentration (IC50) was 2.7 ± 0.2 µM with HeLa; 16.8 ± 1.2 µM in the data set with A549; 17.8 ± 1.4 µM in data set [1]; 12.3 ± 1.1 µM in the data set with MDB-MA-231; 38 ± 1.9 µM with PC3; 8.1 ± 0.5 µM in the data set on LO2. For the same molecule, in data set [2], the “Lipophilicity (log Po/w)” value amounted to 1.09. In the data set on A549 cells [3], the “impact on intracellular ATP levels” value is on record as “not obvious”.

On to `ClCc1ccnc(-c2cc(CCl)ccn2)c1.F[P-](F)(F)(F)(F)F.Fc1c[c-]c(-c2ccccn2)c(F)c1.Fc1c[c-]c(-c2ccccn2)c(F)c1.[Ir+3]` [Complex 4], for which, in the data set on HeLa, the half-inhibitory concentration (IC50) amounted to 1.8 ± 0.1 µM. Also, the IC50 with A549 was 0.21 ± 0.02 µM. Further, in [1], the cross-resistance with cisplatin result is recorded as “not cross-resistant with cisplatin” and the half-maximal inhibitory concentration (IC50) stood at 0.74 ± 0.05 µM. Besides, the 50% inhibitory concentration (IC50) in the data set with MDB-MA-231 came out at 0.66 ± 0.05 µM. In the data set with PC3, the 50% inhibitory concentration (IC50) stood at 1.04 ± 0.09 µM. In addition, the IC50 in the data set with LO2 is 1.5 ± 0.1 µM. Moreover, the “Lipophilicity (log Po/w)” value in data set [2] is recorded as 2.12. Further, in the data set with A549 cells [6], the “percentage of cells with mitochondrial membrane depolarization” value stood at 82.4 ± 7.6%. In the data set with A549 cells [3], the “intracellular ATP level” value is 20.2 ± 3.3 nM and the “impact on intracellular ATP levels” value is given as “significant dose-dependent decrease”. In addition, in the data set on A549 cells [7], the non-mitochondrial respiration entry is reported as “decrease”; the “ATP production (coupled respiration, OCR)” value is recorded as “dose-dependent decrease”; the “basal OCR” value is “decrease”. Besides, the “increase of mean fluorescent intensity (MFI) of DCF” value with A549 cells [8] is listed as ~13.7 fold. Moreover, in the data set on A549 cells [9], the “effect of NAC pre-treatment on antiproliferative potency” value is “significantly diminishes”. In the data set with A549 cells [10], the “percentage of cells in the G0/G1 phase” value worked out at 88.8 ± 5.2%. The “increase of caspase-3/7 activity” value in data set [11] was ~1.7 fold. The “effect of z-VAD-fmk pre-treatment on antiproliferative activity” value with A549 cells [12] is given as “inhibits the antiproliferative activity”. Besides, in the data set with A549 cells [13], the apoptotic cells was determined as 61.5 ± 1.1% and the “effect of NAC pre-treatment on apoptosis-inducing capability” value was “decreases the apoptosis-inducing capability”.

Values taken from PMC5933427 (Chemical Science, 2016).
